PMC3781598 (Pharmaceutical research, 2013)
Values after ≈ are worked out from the molar mass of the structure shown. “Also recorded” adds a separate entry of the source.

What was measured:
human CYP2A6 [1] = biological target: T1, human CYP2A6 (Homo sapiens, UniProt P11509); test: Spectral ligand binding assay; details: for Kd 2A6: spectral titration, ≥ = minimal Kd value
T1 sequence (P11509 with tags, fused parts or gaps limits assumed): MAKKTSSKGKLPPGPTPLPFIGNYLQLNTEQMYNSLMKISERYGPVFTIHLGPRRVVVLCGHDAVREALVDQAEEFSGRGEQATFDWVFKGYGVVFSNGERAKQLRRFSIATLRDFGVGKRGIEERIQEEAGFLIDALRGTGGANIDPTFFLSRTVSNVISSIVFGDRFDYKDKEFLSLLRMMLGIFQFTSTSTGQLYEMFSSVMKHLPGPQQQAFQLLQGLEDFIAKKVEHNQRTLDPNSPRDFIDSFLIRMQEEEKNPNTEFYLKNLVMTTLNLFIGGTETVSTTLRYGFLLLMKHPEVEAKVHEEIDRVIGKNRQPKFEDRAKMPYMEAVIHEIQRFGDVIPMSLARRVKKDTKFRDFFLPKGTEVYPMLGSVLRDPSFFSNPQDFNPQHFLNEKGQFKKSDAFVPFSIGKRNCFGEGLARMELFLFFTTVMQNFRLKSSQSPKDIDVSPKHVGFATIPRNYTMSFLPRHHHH

human CYP2A13 = biological target: T2, human CYP2A13 (Homo sapiens, UniProt Q16696); test: Spectral ligand binding assay; details: for Spectral shift type 2A13: UV/Vis difference spectra
T2 sequence (Q16696 25-494): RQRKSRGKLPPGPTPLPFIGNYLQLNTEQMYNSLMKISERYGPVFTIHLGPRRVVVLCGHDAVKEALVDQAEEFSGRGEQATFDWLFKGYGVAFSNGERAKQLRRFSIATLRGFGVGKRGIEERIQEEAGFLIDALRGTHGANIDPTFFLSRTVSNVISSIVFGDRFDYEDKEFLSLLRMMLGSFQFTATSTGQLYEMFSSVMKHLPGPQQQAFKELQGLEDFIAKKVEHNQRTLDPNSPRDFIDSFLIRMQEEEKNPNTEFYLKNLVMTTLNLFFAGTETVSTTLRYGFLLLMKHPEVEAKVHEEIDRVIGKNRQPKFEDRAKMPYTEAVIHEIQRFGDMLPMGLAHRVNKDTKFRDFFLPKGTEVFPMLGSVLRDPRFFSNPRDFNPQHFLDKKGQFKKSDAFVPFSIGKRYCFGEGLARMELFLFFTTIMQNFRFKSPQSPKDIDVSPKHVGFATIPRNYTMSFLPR

[2] = Aqueous solubility, shake-flask incubation method; assay type: physicochemical; details: phosphate-buffered saline, pH 7.4, aqueous buffer, thermodynamic from solid
Method in brief: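 Shake-flask equilibration of test compound in phosphate-buffered saline, pH 7.4, for 24 h at room temperature.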

genetic toxicity = test: Ames test; assay type: cell-based; details: compound concentrations 5-100 μM
[3] = Metabolic stability in liver microsomes; assay type: in vitro ADME, human; details: for Percent Loss of Substrate / substrate remaining: human liver microsomes; for Percent Loss of Substrate: 1 μM, 20-minute incubation; for substrate remaining: at the end of 20 min; for half-life at 1 μM / microsomal CLint at 1 μM: human, liver microsomes, pH 7.4
Method in brief: (§1)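 Pooled liver or lung microsomes (male B6C2F1 mouse, male Sprague-Dawley rat, human) at 1.0 mg protein/ml in 50 mM potassium phosphate pH 7.4, 3 mM MgCl2, 1 mM EDTA. […] Stopped at 0, 5, 10, 20 min with acetonitrile containing antipyrene, then LC/MS/MS. Single-exponential kel gave T1/2. CLint = kel × incubation volume/mg protein.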

[4] = Metabolic stability in liver microsomes; assay type: in vitro ADME, male B6C2F1 mouse; details: for half-life at 1 μM / microsomal CLint at 1 μM: male, B6C2F1, mouse, liver microsomes, pH 7.4; for Percent Loss of Substrate: mouse liver microsomes, 1 μM, 20-minute incubation
Method in brief: as §1

[5] = Metabolic stability in lung microsomes; assay type: in vitro ADME, male Sprague-Dawley rat; details: for half-life at 1 μM / microsomal CLint at 1 μM: male, Sprague-Dawley, rat, lung microsomes, pH 7.4; for Percent Loss of Substrate: rat lung microsomes, 1 μM, 20-minute incubation
Method in brief: as §1

CYP1A2 = biological target: T3, CYP1A2 (Homo sapiens, UniProt P05177); test: Metabolic stability phenotyping with recombinantly expressed CYPs; assay type: in vitro ADME; details: for half-life at 1 μM: human, recombinant CYP1A2, pH 7.4
T3 sequence (P05177 2-516 limits assumed): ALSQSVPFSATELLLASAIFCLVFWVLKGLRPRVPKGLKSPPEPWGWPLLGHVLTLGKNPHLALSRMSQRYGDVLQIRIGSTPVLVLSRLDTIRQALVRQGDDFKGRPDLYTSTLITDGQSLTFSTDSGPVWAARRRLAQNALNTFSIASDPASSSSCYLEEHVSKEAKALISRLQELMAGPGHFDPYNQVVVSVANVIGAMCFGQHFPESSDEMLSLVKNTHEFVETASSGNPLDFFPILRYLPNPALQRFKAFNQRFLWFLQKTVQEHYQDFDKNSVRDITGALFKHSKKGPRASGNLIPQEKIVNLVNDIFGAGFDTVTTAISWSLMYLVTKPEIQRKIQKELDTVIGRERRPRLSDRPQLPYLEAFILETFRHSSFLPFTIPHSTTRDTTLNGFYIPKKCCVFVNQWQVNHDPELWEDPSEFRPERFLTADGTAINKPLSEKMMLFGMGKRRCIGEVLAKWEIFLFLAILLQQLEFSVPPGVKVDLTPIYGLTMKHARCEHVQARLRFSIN
Method in brief: (§2)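 Each recombinant human CYP at 100 pmol/ml with 1 μM test compound in potassium phosphate pH 7.4, 3.33 mM MgCl2. Prewarmed 10 min at 37 °C, then started with NADPH regenerating system; no-NADPH buffer controls. Aliquots at 0–45 min quenched in methanol with buspirone internal standard. MS peak-area ratios gave ln(ratio)-vs-time slope, converted to T1/2. Duplicates.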

CYP2C9 = CYP2C9 (Homo sapiens, UniProt P11712); test: as above; assay type: in vitro ADME; details: recombinant CYP2C9, pH 7.4
CYP2C9, sequence (P11712 whole entry): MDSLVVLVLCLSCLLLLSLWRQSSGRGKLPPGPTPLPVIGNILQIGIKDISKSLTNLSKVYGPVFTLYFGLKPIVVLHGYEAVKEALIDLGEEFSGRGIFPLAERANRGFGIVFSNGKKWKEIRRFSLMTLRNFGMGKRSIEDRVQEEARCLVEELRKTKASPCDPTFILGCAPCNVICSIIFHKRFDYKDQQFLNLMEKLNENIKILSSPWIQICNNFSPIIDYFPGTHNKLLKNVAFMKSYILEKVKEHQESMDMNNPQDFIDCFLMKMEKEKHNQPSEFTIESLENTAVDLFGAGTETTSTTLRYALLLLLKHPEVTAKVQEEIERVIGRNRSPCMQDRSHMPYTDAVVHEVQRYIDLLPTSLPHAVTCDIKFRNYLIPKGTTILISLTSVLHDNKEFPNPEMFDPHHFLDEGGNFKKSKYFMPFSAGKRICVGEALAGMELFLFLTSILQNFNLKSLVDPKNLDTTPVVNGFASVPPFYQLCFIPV
Method in brief: as §2

CYP3A4 = CYP3A4 (Homo sapiens, UniProt P08684); test: as above; assay type: in vitro ADME; details: recombinant CYP3A4, pH 7.4
CYP3A4, sequence (P08684 2-503 limits assumed): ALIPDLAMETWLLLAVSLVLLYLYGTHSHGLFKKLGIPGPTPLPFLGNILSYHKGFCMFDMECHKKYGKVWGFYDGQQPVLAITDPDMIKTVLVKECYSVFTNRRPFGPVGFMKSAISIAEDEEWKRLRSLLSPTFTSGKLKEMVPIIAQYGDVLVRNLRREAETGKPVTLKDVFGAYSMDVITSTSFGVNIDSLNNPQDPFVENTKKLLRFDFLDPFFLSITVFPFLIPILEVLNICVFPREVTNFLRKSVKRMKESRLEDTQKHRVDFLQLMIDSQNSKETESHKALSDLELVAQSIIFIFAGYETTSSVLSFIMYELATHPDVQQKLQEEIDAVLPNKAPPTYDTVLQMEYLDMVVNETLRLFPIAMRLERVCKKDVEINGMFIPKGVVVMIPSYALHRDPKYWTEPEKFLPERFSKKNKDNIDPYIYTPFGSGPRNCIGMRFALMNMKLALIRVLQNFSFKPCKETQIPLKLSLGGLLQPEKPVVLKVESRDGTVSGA
Method in brief: as §2

human CYP2A6 [6] = biological target: T1, human CYP2A6; test: Coumarin metabolism assay
[7] = Kd 2A13, spectral titration, ≥ = minimal Kd value

Kd (human CYP2A13; [7]) [µM] | Spectral shift type 2A13 (human CYP2A13) | solubility at 24 h [2] [µM] | Percent Loss of Substrate [3] [%] | substrate remaining [3] [%] | half-life at 1 μM [3] [min] | microsomal CLint at 1 μM [3] [µL/min/mg] | half-life at 1 μM [4] [min] | microsomal CLint at 1 μM [4] [µL/min/mg] | Percent Loss of Substrate [4] | half-life at 1 μM [5] [min] | microsomal CLint at 1 μM [5] [µL/min/mg] | Percent Loss of Substrate [5] [%] | half-life at 1 μM (CYP1A2) [h] | half-life at 1 μM (CYP2C9) [min] | half-life at 1 μM (CYP3A4) [min] | Ki (human CYP2A6 [6]) [µM] | Structure (SMILES) | Kd 2A6 (human CYP2A6 [1]) | Ames test revertants (genetic toxicity) | also measured
5.9 ± 3.4 | I | 180 (≈ 38.1 µg/mL) | 47.0 | 53 | 22.9 | 30.3 | 1 | 687 | 100/100% | 2.4 | 283 | 99.8 | 38.6 | 476 | 33 | ≥ 1000 | Clc1ccccc1CN1CCOCC1 [Compound 3, 4-(2-chlorobenzyl)morpholine] | No ^** Spectral Shift | few or no revertants | Average T1/2 CYP1A2 (CYP1A2; recombinant enzyme 100 pmol/ml, 1 μM compound): essentially no loss
5.2 | I | 184 (≈ 42.3 µg/mL) | 85.5 | 14 | 7.6 | 91.4 | 0.8 | 916 | 100/100% | 1.5 | 478 | 100 | 20.2 | 230 | 25 | 287 | Fc1cccc(Cl)c1CN1CCOCC1 [Compound 7, 4-(2-chloro-6-fluorobenzyl)morpholine] | did not cause a spectral shift; also recorded: No ^** Spectral Shift | few or no revertants | spectral shift with 2A6 (human CYP2A6 [1]; follow-up titration of HTS hit, Figure 1D): no spectral shift; Kd (human CYP2A13; Kd CYP2A13, follow-up titration of HTS hit, Figure 1D): ~2 µM
